Data reported in ChEMBL document CHEMBL1137411, “Development of small-molecule cyclin D1-ablative agents” (J Med Chem, 2006).
Activity calls are given as the source filed them. The calls are words filed in the database; no cut-off is given here.

How the values were obtained:
MCF7 [1] = assay: Antiproliferative activity against MCF7 cells by MTT assay; type: functional, cell-based; conditions: Homo sapiens
Procedure, shortened: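 MCF-7 cells seeded in DMEM/Ham's F-12 with 10% FBS for 24 h, then exposed to test agents in DMSO (final 0.1%) in 5% FBS medium. Vehicle controls got matching DMSO. Medium replaced with 0.5 mM MTT in 10% FBS RPMI 1640 for 2 h at 37 °C, and reduced dye solubilized in DMSO. Six replicates.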

MCF7 [2] = assay: Repression of cyclinD1 level in MCF7 cells at 2.5 uM relative to control; type: functional, Homo sapiens
Procedure, shortened: (§1)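 MCF-7 cells exposed for 72 h in 5% FBS-supplemented medium over 2.5-7.5 µM. Lysates were run on 10% SDS-PAGE and immunoblotted for cyclin D1 with ECL detection. Band intensity was quantified by densitometry, normalized to β-actin and expressed relative to DMSO control (100%).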

MCF7 [3] = assay: Repression of cyclinD1 level in MCF7 cells after 72 hrs; type: functional, cell-based; conditions: Homo sapiens, MCF7, 72 h; procedure, shortened: as §1
MCF7 [4] = assay: Repression of cyclinD1 level in MCF7 cells at 7.5 uM relative to control; type: functional, Homo sapiens; procedure, shortened: as §1
MCF7 [5] = assay: Repression of cyclinD1 level in MCF7 cells at 5 uM relative to control; type: functional, Homo sapiens; procedure, shortened: as §1
MCF7 [6] = assay: Repression of cyclinD1 level in MCF7 cells at 10 uM; type: functional, cell-based; conditions: Homo sapiens

IC50 (MCF7 [1])	IC50 (MCF7 [3])	SMILES	Activity (MCF7 [2])	Activity (MCF7 [4])	Activity (MCF7 [5])	Activity (MCF7 [6])
55 µM	–	Cc1c(C)c2c(c(C)c1O)CCC(C)(COc1ccc(/C=C3\SC(=O)NC3=O)cc1)O2 (stereo not given)	–	–	–	–
–	2.5 µM	C=CCOc1c(C)c(C)c2c(c1C)CCC(C)(COc1ccc(/C=C3\SC(=O)NC3=O)cc1OC)O2 (stereo not given)	34%	1%	5%	–
–	–	C=CCOc1c(C)c(C)c2c(c1C)CCC(C)(COc1ccc(/C=C3\SC(=O)NC3=O)cc1C)O2 (stereo not given)	84%	8%	24%	–
–	–	C=CCOc1c(C)c(C)c2c(c1C)CCC(C)(COc1cccc(/C=C3\SC(=O)NC3=O)c1)O2 (stereo not given)	84%	75%	92%	–
–	–	CC(C)=CCOc1c(C)c(C)c2c(c1C)CCC(C)(COc1ccc(/C=C3\SC(=O)NC3=O)cc1F)O2 (stereo not given)	95%	64%	87%	–
–	> 5 µM	C=CCOc1c(C)c(C)c2c(c1C)CCC(C)(COc1ccc(/C=C3\SC(=O)NC3=O)cc1)O2 (stereo not given)	45%	2%	42%	–
–	9 µM	CCCCOc1c(C)c(C)c2c(c1C)CCC(C)(COc1ccc(CC3SC(=O)NC3=O)cc1C(F)(F)F)O2 (stereo not given)	–	–	–	–
–	–	Cc1c(C)c2c(c(C)c1OC/C=C/c1ccccc1)CCC(C)(COc1ccc(/C=C3\SC(=O)NC3=O)cc1)O2 (stereo not given)	92%	43%	65%	–
–	–	CC(C)=CCOc1c(C)c(C)c2c(c1C)CCC(C)(COc1ccc(/C=C3\SC(=O)NC3=O)cc1)O2 (stereo not given)	76%	5%	21%	–
–	–	CCOc1cc(/C=C2\SC(=O)NC2=O)ccc1OCC1(C)CCc2c(C)c(OCC=C(C)C)c(C)c(C)c2O1 (stereo not given)	107%	54%	84%	–
–	–	CC(C)=CCOc1c(C)c(C)c2c(c1C)CCC(C)(COc1ccc(/C=C3\SC(=O)NC3=O)cc1Br)O2 (stereo not given)	96%	53%	84%	–
–	–	CC(C)=CCOc1c(C)c(C)c2c(c1C)CCC(C)(COc1ccc(/C=C3\SC(=O)NC3=O)cc1-c1ccc(F)cc1)O2 (stereo not given)	87%	85%	92%	–
–	–	Cc1c(C)c2c(c(C)c1OC(=O)CCC(=O)O)CCC(C)(COc1ccc(/C=C3\SC(=O)NC3=O)cc1)O2 (stereo not given)	115%	76%	98%	–
–	–	COc1cc(/C=C2\SC(=O)NC2=O)ccc1OCC1(C)CCc2c(C)c(OCC=C(C)C)c(C)c(C)c2O1 (stereo not given)	95%	54%	78%	–
–	–	C=CCOc1c(C)c(C)c2c(c1C)CCC(C)(COc1ccc(/C=C3\SC(=O)NC3=O)cc1OCC)O2 (stereo not given)	107%	75%	87%	–
–	–	Cc1c(C)c2c(c(C)c1OCc1ccccc1)CCC(C)(COc1ccc(/C=C3\SC(=O)NC3=O)cc1)O2 (stereo not given)	85%	12%	42%	–
–	6 µM	CCCCOc1c(C)c(C)c2c(c1C)CCC(C)(COc1ccc(/C=C3\SC(=O)NC3=O)cc1C(F)(F)F)O2 (stereo not given)	–	–	–	–
–	–	C=CCOc1c(C)c(C)c2c(c1C)CC[C@](C)(COc1ccc(/C=C3\SC(=O)NC3=O)cc1OC)O2	–	–	–	Active
–	–	CC(C)=CCOc1c(C)c(C)c2c(c1C)CCC(C)(COc1ccc(/C=C3\SC(=O)NC3=O)cc1C)O2 (stereo not given)	89%	27%	56%	–
–	–	C=CCOc1c(C)c(C)c2c(c1C)CCC(C)(COc1ccc(/C=C3\SC(=O)NC3=O)cc1Br)O2 (stereo not given)	102%	105%	98%	–
5 µM	–	C=CCOc1c(C)c(C)c2c(c1C)CC[C@@](C)(COc1ccc(/C=C3\SC(=O)NC3=O)cc1OC)O2	–	–	–	–
